ChEMBL document CHEMBL2346575, “Potential CRF1R PET imaging agents: 1-fluoroalkylsubstituted 5-halo-3-(arylamino)pyrazin-2(1H)-ones” (Bioorg Med Chem Lett, 2013)

Key:
[1] = Metabolic stability in baboon after 9 mins; assay type: ADME, organism-based, Papio; settings: in vivo, read-out: Stability
[2] = Metabolic stability in baboon after 13 mins; assay type: ADME, organism-based, Papio; settings: in vivo, read-out: Stability
[3] = biological target: T1, Corticotropin-releasing factor receptor 1 (Rattus norvegicus, UniProt P35353); test: Displacement of [125I]-o-CRF from CRF1 receptor in rat frontal cortex homogenate after 2 hrs by gamma counting; assay type: tissue-based
T1 sequence (P35353 whole entry): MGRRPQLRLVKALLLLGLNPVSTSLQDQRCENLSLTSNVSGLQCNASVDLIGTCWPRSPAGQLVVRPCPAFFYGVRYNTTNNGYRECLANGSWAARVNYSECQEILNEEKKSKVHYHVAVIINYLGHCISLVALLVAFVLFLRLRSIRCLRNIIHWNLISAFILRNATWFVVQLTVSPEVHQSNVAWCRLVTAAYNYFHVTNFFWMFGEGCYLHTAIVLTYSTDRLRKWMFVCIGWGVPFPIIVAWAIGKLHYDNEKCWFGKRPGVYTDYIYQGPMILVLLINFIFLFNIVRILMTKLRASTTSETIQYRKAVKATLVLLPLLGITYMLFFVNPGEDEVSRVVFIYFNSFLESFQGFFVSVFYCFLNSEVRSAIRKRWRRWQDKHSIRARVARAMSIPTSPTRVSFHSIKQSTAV
Procedure, shortened: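 Rat frontal cortex, thawed in 50 mM HEPES (pH 7.0 at 23 °C) with 10 mM MgCl2, 2 mM EGTA and protease inhibitors, then homogenized, spun twice at 32,000×g for 30 min and stored at -70 °C. Membranes (25 µg/well) incubated with 150 pM 125I-o-CRF and test drug, 2 h at 21 °C. Filtered on PEI-treated GF/B, washed with cold PBS/0.01% Triton X-100. Nonspecific binding with 1 µM DMP696.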

[4] = Lipophilicity, log D of the compound in octanol-phosphate buffer at pH 7.4 after 30 to 40 mins by shake flask method; assay type: physicochemical
Procedure, shortened: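 Phosphate buffer (25 mM, pH ~7.4) and octanol were pre-saturated overnight. Sample (1.0 mg) in 1 mL octanol added to 50 mL octanol-saturated buffer, shaken hard 30–40 min, then left until the layers separated. Each phase analyzed twice by HPLC.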

Cortex = test: Drug uptake in rat cortex after 30 mins; assay type: ADME, tissue-based; settings: in vivo, 0.5 h
Cerebellum = test: Drug uptake in rat cerebellum after 30 mins; assay type: ADME, tissue-based; settings: in vivo, 0.5 h
[5] = Drug uptake in rat pituitary gland; assay type: ADME, tissue-based; settings: in vivo

Row | Structure (SMILES) | IC50 [3] | logD [4] | further results
1 | CCCN(CCC)c1cc(C)nc2c(-c3ccc(N(C)[11CH3])nc3)c(C)nn12 |  |  | remaining at 0.15 h [1]: 50%
2 | COCCN(CCO[11CH3])c1cc(C)nc2c(-c3ccc(N(C)C)nc3)c(C)nn12 [[11C]DMP696] |  |  | remaining at 13 min [2]: 50%
3 | COc1nc(Cl)nc(C)c1Nc1nc(Cl)cn([C@@H](COCCF)C2CC2)c1=O | 19 nM | 3.3 | 
4 | N#Cc1cc(F)c(Nc2nc(Cl)cn([C@@H](COCCF)C3CC3)c2=O)cc1F | > 1000 nM | 4.6 | 
5 | N#Cc1cc(Cl)c(Nc2nc(Cl)cn([C@@H](COCCF)C3CC3)c2=O)c(Cl)c1 | 5 nM | 3.6 | 
6 | COCCN(CCOC)c1nc(C)nc2c(-c3ccc([76Br])cc3Cl)c(C)nn12 |  |  | Drug uptake (Cortex): 0.32 % ID/g; Drug uptake (Cerebellum): 0.29 % ID/g
7 | CCN(CCCC[18F])c1nc(C)nc2c1c(C)cn2-c1c(C)cc(C)cc1C [[18F]FBPPA] |  |  | Drug uptake [5]: 5.59%
8 | COc1nc(C)c(Nc2nc(Cl)cn(C(CCF)C3CC3)c2=O)c(OC)n1 (racemic) | 53 nM | 2.9 | 
9 | COc1cc(Cl)c(Nc2nc(Cl)cn([C@@H](COCCF)C3CC3)c2=O)c(Cl)c1 | 0.6 nM | 4 | 
10 | COc1nc(Cl)nc(C)c1Nc1nc(Br)cn([C@@H](COCCF)C2CC2)c1=O | 14 nM | 3.4 | 
11 | COc1cc(Cl)c2c(c1)CCN2c1nc(Cl)cn([C@@H](COCCF)C2CC2)c1=O | 3.2 nM | 4 | 
12 | Cc1cc(C#N)cc(Cl)c1Nc1nc(Cl)cn([C@@H](COCCF)C2CC2)c1=O | 4.5 nM | 3.7 | 
13 | Cc1cc(C#N)cc(C)c1Nc1nc(Cl)cn([C@@H](COCCF)C2CC2)c1=O | 7.4 nM | 3.4 | 
14 | COc1cc(C)c(Nc2nc(Cl)cn([C@@H](CF)C3CC3)c2=O)cc1C | 1.1 nM | 4.5 | 
15 | COc1cc(Cl)c(Nc2nc(Br)cn([C@@H](COCCF)C3CC3)c2=O)c(Cl)c1 | 0.46 nM | 4.1 | 
16 | COc1cc(C)c(Nc2nc(C)cn([C@@H](CF)C3CC3)c2=O)cc1C | 0.61 nM | 4.2 | 
17 | COc1cc(Cl)c(Nc2nc(C#N)cn([C@@H](COCCF)C3CC3)c2=O)c(Cl)c1 | 7.7 nM | 3.4 | 
18 | COc1cc(C)c(Nc2nc(Cl)cn([C@@H](COCCF)C3CC3)c2=O)cc1C | 0.46 nM | 4.6 | 
19 | COc1nc(C)c(Nc2nc(C)cn([C@@H](CF)C3CC3)c2=O)cc1C | 4.7 nM | 4.1 | 
